The values that follow come from ChEMBL document CHEMBL4706499, “PTG-0861: A novel HDAC6-selective inhibitor as a therapeutic strategy in acute myeloid leukaemia” (Eur J Med Chem, 2020).

Molecules are shown by their SMILES. Calls of active or inactive are those of the source. The calls are words filed in the database; no cut-off is given here.

For series [1], the system named is MV4-11. In words: Induction of apoptosis in human MV4-11 cells assessed as viable cells at 2 microM measured after 18 hrs by Annexin V/Propidium iodide stain based Flow cytometry assay (reference value: 53.27%). The following applies: read-out: Activity. It counts as functional.
Series [2] has as its target T1, Protein deacetylase HDAC6 (Homo sapiens) (UniProt Q9UBN7).
T1 sequence (whole entry): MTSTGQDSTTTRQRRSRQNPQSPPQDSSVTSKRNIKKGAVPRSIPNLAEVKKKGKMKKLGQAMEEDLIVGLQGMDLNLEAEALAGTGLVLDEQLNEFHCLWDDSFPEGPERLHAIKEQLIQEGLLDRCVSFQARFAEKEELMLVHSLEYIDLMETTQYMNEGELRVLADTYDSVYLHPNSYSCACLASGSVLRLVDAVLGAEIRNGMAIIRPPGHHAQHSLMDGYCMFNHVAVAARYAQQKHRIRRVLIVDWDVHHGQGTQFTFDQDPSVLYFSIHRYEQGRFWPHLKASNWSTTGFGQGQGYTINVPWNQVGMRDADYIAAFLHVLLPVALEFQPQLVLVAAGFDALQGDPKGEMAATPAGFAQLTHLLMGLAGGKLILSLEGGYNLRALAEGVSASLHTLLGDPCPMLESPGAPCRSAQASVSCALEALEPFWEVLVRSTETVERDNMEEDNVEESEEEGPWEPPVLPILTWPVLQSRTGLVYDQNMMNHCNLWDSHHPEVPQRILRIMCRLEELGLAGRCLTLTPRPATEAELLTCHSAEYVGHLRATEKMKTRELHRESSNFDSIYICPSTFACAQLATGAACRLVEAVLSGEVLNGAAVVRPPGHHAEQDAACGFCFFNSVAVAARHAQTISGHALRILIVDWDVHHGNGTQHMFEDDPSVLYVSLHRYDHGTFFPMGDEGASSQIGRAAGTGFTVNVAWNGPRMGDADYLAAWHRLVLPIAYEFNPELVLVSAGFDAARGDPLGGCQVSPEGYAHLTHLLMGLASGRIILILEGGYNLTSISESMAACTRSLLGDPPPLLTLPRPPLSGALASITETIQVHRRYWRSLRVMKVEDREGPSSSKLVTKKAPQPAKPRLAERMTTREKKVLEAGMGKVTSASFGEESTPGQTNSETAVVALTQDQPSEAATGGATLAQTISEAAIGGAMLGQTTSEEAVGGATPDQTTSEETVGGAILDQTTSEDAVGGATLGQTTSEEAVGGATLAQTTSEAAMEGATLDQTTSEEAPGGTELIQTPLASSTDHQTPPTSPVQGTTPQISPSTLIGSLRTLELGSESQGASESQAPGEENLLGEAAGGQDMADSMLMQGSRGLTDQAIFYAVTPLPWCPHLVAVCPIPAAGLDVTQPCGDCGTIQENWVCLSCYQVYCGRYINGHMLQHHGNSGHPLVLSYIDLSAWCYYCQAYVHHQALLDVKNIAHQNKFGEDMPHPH
In words: Inhibition of HDAC6 in human HeLa cells assessed as increase in acetylated alpha tubulin at 0.1 uM measured after 6 hrs by Immunofluorescent assay.

A further series has as its system Fibroblast. Briefly: Cytotoxicity against human fibroblasts measured after 72 hrs by spectrophotometer method. It counts as cell-based.
A short description of series [3]: Glutathione reactivity at pH 7.4 assessed as compound remaining measured after 30 mins by LC-MS/MS method. The following applies: glutathione solution, read-out: Stabilty. Format: physicochemical.
In another series the target is Histone deacetylase 5 (Homo sapiens, UniProt Q9UQL6). Briefly: Inhibition of recombinant full length human HDAC5 expressed in SF9 baculovirus using FAM- labelled acetylated peptide as substrate measured by Electrophoretic mobility shift assay.
The next series has as its target T2, Histone deacetylase 7 (Homo sapiens, UniProt Q8WUI4).
T2 sequence (Q8WUI4 whole entry): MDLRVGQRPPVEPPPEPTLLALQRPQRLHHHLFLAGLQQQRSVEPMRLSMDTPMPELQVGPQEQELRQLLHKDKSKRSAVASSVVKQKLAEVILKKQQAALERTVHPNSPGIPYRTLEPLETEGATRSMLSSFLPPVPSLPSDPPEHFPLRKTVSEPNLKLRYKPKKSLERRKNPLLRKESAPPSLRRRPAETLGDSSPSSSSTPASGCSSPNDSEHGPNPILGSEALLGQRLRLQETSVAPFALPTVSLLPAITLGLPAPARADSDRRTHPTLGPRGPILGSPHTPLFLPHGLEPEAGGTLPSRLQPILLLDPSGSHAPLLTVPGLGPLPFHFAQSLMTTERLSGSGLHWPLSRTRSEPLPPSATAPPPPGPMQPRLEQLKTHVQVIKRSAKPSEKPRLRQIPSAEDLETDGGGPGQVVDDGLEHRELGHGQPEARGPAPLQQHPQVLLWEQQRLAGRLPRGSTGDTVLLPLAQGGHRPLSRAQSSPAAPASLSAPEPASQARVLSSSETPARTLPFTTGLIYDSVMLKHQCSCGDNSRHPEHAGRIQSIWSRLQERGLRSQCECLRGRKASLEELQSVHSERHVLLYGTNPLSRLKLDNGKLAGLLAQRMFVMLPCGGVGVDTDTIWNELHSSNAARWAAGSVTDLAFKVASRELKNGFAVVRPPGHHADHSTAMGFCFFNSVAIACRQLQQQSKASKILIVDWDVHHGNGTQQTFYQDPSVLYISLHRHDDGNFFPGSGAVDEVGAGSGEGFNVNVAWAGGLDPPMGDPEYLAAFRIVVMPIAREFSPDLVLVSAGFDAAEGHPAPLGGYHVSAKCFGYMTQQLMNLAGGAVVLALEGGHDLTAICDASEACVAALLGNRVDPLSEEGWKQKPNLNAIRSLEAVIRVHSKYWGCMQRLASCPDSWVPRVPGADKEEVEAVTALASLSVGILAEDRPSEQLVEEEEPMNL
In words: Inhibition of recombinant full length human HDAC7 expressed in SF9 baculovirus using FAM- labelled acetylated peptide as substrate measured by Electrophoretic mobility shift assay.

A short description of series [4]: Efflux ratio of apparent permeability in human Caco2 cells measured after 2 hrs by LC-MS/MS method. Format: ADME, cell-based. The settings on record: Caco-2. A digest of the protocol: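 Bidirectional Caco-2 permeability was measured as Papp in the apical-to-basolateral and basolateral-to-apical directions. The efflux ratio was calculated from the two directional Papp values.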

In a further series the target is Histone deacetylase 1 (Homo sapiens, UniProt Q13547). Briefly: Inhibition of recombinant full length human HDAC1 expressed in SF9 baculovirus using FAM- labelled acetylated peptide as substrate measured by Electrophoretic mobility shift assay.
Series [5] addresses T1, Protein deacetylase HDAC6 (Homo sapiens). Briefly: Inhibition of HDAC6 in human MV4-11 cells assessed as increase in acetylation of alpha tubulin at 0.5 uM measured after 6 hrs by Western blot assay relative to histone H4 acetylation. Format: cell-based. Put shortly:
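MV4-11 cells were exposed to a range of concentrations for 6 h. Protein extracts were run on SDS-PAGE and immunoblotted for acetylated α-tubulin, acetylated histone H3 and acetylated histone H4, with HSC70 as the loading reference. A representative blot of three independent experiments is shown.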

The subject of series [6] is MV4-11. Briefly: Induction of apoptosis in human MV4-11 cells assessed as viable cells at 0.5 microM measured after 18 hrs by Annexin V/Propidium iodide stain based Flow cytometry assay (reference value: 53.27%). The following applies: read-out: Activity. It counts as functional.

Sequence of Histone deacetylase 5 (Q9UQL6 whole entry): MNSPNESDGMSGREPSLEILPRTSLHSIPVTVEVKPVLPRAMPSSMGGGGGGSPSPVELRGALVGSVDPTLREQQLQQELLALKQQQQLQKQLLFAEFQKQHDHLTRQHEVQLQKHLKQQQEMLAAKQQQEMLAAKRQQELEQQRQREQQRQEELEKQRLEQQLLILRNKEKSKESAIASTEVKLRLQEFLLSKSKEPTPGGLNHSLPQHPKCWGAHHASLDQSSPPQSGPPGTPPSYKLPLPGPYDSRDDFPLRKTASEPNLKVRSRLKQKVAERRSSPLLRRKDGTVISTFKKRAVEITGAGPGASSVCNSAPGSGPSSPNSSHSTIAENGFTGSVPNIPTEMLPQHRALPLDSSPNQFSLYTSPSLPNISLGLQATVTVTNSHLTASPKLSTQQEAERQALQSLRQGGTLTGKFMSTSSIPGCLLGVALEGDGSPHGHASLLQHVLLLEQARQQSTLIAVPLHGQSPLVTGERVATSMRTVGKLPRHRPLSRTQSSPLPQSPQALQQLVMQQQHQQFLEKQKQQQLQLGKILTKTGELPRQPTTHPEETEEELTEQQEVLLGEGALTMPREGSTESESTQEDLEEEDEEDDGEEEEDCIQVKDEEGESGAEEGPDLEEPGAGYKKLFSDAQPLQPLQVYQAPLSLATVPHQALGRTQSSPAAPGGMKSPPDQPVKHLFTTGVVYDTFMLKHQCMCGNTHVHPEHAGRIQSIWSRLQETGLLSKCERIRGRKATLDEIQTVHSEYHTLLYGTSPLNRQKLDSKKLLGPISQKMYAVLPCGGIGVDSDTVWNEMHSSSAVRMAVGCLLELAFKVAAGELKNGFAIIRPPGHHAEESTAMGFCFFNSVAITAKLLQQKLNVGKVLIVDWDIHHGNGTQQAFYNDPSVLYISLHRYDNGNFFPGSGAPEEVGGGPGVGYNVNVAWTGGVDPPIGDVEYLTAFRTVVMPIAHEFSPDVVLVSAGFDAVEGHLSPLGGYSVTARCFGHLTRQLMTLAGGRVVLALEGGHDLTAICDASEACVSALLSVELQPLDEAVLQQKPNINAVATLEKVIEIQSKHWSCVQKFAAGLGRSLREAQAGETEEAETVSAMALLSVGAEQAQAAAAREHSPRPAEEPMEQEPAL
Sequence of Histone deacetylase 1 (Q13547 whole entry): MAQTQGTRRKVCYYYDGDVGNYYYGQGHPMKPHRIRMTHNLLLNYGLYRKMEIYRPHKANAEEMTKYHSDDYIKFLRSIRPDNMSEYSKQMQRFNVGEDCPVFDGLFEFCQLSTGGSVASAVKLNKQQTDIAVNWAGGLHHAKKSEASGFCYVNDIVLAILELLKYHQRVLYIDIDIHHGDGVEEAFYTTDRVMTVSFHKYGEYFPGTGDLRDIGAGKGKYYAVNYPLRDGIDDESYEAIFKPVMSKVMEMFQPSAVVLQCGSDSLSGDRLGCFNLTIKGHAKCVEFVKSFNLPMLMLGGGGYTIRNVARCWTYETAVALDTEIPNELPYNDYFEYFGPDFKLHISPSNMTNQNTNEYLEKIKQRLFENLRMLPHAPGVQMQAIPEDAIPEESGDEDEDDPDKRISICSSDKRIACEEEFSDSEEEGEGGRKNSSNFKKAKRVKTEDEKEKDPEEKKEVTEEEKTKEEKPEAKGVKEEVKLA

In the case of `O=C(NO)c1ccc(CNC(=O)c2c(F)c(F)c(F)c(F)c2F)cc1`, in the series on MV4-11 [1], the viability at 2 µM is 20.2%. Moreover, the inhibition entry in series [2] and in [5] was “Active” each time. For the same compound, the IC50 in the series on Fibroblast was 11500 nM; on Histone deacetylase 5, over 1000 nM; at Histone deacetylase 7 it was over 1000 nM; at Histone deacetylase 1, over 1000 nM. Also, the remaining at 0.5 h in series [3] was 96.4%. For the same compound, in [4], the efflux ratio at 2 h came to 0.71. Further, in the series with MV4-11 [6], the viability at 0.5 µM worked out at 47.3%.
